Measurements reported in ChEMBL document CHEMBL4145534, “Computer-aided insights into receptor-ligand interaction for novel 5-arylhydantoin derivatives as serotonin 5-HT7 receptor agents with antidepressant activity” (Eur J Med Chem, 2018).

Experiments:
[1] = target: T1, Adrenergic receptor alpha-1 (Rattus norvegicus, UniProt P15823+P23944+P43140); assay: Displacement of [3H]-prazosin from alpha1-adrenergic receptor in rat brain cortex after 30 mins by Microbeta scintillation counting method
T1 sequence (P15823 whole entry): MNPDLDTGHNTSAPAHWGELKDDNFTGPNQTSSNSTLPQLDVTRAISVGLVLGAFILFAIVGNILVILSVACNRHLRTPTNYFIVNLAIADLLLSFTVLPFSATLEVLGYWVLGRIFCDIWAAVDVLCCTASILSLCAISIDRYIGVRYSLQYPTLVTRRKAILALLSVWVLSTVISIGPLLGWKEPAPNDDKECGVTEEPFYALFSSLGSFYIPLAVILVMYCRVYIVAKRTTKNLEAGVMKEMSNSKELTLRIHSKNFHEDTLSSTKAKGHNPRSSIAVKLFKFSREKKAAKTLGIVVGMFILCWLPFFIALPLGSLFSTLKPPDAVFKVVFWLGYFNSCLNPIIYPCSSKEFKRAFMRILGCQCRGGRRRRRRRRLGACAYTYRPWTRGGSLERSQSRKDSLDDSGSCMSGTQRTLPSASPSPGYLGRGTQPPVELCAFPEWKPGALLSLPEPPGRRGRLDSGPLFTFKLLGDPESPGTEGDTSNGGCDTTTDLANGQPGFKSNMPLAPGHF
T1 sequence (P23944 whole entry): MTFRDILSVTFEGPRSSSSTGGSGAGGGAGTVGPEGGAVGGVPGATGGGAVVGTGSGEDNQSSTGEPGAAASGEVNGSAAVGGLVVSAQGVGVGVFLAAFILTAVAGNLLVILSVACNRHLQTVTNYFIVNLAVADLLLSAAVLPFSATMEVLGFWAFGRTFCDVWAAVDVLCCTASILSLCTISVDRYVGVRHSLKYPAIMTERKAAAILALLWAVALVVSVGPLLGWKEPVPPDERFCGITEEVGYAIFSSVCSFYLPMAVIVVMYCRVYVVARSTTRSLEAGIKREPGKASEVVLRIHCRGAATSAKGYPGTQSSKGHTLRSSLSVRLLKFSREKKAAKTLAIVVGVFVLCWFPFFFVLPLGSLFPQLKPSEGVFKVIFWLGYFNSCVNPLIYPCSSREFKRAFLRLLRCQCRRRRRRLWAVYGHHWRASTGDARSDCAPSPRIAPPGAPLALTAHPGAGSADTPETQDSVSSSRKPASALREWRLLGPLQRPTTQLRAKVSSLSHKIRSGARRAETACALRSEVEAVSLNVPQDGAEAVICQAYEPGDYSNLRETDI
T1 sequence (P43140 whole entry): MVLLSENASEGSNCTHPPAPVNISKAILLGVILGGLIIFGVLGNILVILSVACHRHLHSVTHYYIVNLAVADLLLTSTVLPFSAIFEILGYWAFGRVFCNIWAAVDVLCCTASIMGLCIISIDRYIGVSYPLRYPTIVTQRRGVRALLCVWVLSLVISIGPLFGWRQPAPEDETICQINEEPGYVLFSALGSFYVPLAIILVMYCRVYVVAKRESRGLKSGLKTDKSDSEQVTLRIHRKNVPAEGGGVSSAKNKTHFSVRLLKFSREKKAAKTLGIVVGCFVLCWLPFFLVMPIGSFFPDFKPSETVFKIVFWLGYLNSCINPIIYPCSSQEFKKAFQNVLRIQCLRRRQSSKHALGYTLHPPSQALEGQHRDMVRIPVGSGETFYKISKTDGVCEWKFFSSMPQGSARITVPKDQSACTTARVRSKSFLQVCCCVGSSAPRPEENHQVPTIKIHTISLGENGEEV

[2] = target: 5-hydroxytryptamine receptor 7 (Homo sapiens, UniProt P34969); assay: Displacement of [3H]-5-CT from human 5HT7BR expressed in HEK293 cell membranes after 1 hr by Microbeta scintillation counting method
[3] = target: T2, Adrenergic receptor alpha-2 (Rattus norvegicus, UniProt P22086+P19328+P22909); assay: Displacement of [3H]-clonidine from alpha2-adrenergic receptor in rat brain cortex after 30 mins by Microbeta scintillation counting method
T2 sequence (P22086 whole entry): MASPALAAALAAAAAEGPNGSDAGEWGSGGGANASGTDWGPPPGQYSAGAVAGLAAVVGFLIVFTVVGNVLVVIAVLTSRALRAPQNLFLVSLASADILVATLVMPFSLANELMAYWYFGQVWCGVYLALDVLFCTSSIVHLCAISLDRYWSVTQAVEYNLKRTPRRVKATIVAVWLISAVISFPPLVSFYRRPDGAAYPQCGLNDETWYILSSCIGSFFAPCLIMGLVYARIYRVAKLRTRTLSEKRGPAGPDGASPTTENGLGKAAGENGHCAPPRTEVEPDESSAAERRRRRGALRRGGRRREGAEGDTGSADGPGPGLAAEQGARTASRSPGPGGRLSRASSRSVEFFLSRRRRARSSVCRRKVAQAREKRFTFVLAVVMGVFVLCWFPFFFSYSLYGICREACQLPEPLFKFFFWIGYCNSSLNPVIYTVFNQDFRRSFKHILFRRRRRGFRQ
T2 sequence (P19328 whole entry): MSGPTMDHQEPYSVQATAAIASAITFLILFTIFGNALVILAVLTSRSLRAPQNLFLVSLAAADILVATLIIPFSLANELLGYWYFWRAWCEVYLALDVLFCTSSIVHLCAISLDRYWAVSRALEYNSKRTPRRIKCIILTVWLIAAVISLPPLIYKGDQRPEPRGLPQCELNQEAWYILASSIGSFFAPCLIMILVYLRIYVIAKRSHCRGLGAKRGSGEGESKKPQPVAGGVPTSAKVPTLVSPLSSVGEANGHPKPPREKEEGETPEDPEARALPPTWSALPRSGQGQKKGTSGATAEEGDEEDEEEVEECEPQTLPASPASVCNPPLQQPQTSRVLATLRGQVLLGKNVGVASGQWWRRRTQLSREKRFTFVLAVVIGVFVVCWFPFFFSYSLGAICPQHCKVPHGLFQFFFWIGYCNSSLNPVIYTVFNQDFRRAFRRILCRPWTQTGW
T2 sequence (P22909 whole entry): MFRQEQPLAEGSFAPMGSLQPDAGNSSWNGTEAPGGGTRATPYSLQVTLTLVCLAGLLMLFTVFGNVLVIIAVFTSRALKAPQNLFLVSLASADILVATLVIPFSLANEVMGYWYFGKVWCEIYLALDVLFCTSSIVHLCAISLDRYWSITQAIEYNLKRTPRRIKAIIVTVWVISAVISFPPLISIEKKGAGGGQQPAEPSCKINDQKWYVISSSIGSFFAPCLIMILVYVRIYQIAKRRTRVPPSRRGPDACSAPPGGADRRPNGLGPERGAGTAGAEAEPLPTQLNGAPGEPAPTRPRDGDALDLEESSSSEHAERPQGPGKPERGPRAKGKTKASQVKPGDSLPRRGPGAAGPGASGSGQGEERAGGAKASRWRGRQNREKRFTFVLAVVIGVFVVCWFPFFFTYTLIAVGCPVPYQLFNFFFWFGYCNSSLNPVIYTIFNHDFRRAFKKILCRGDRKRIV

[4] = target: T3, 5-hydroxytryptamine receptor 1A (Homo sapiens, UniProt P08908); assay: Displacement of [3H]-8-OH-DPAT from human 5HT1AR expressed in HEK293 cell membranes after 1 hr by Microbeta scintillation counting method
T3 sequence (P08908 whole entry): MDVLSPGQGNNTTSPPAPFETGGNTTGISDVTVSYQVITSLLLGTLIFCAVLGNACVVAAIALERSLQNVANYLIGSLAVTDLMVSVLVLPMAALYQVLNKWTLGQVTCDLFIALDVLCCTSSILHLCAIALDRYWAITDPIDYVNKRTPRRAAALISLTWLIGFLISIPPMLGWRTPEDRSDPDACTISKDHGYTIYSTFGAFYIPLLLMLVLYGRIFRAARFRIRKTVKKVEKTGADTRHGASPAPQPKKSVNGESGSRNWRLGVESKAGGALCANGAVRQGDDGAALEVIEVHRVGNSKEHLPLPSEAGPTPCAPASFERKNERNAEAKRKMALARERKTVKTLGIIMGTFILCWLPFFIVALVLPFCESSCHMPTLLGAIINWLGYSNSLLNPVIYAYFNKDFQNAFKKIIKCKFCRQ

D(2) dopamine receptor = D(2) dopamine receptor (Homo sapiens, UniProt P14416); assay: Displacement of [3H]-raclopride from human D2L receptor expressed in HEK293 cell membranes after 1 hr by Microbeta scintillation counting method
Mus musculus [5] = assay: Antidepressant like activity in Swiss albino mouse assessed as immobility time at 10 mg/kg, ip administered 60 mins prior to test and measured last 4 mins of 6 mins test by forced swimming test (reference value: 159.78 to 183.56 secs); type: functional
Homo sapiens = organism: Homo sapiens; assay: Selectivity ratio of Ki for human D2L receptor expressed in HEK293 cell membranes to Ki for human 5HT7BR expressed in HEK293 cell membranes; type: cell-based
How it was run: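 Membranes from HEK293 cells stably expressing human 5-HT1A, 5-HT7b or D2L receptors. Buffers all 50 mM Tris HCl with 4 mM MgCl2 and 0.1% ascorbate. 5-HT1A: 0.1 mM EDTA, 10 µM pargyline, 2.5 nM [3H]-8-OH-DPAT, room temperature. 5-HT7b: 10 µM pargyline, 0.8 nM [3H]-5-CT, 37°C. D2L: EDTA, NaCl, KCl, CaCl2, 2.5 nM [3H]-raclopride, 37°C. Incubation 1 h; nonspecific binding 10 µM 5-HT (haloperidol for D2L). Seven concentrations (10^-10–10^-4 M) in triplicate; filtration; Ki by Cheng-Prusoff; at least two experiments.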

[6] = target: Beta-1 adrenergic receptor (Rattus norvegicus, UniProt P18090); assay: Displacement of [3H]-CGP-12177 from beta1-adrenergic receptor in rat brain cortex after 1 hr by Microbeta scintillation counting method
Mus musculus [7] = assay: Antidepressant like activity in Swiss albino mouse assessed as immobility time at 20 mg/kg, ip administered 60 mins prior to test and measured last 4 mins of 6 mins test by forced swimming test (reference value: 159.78 to 183.56 secs); type: functional
Mus musculus [8] = assay: Anxiolytic-like activity in Swiss albino mouse assessed as number of punished crossings at 10 mg/kg, ip administered 60 mins prior to test and measured post 3 secs of electric shock by four-plate test (reference value: 3.8 to 4 /min); type: functional
Mus musculus [9] = assay: Antidepressant like activity in Swiss albino mouse assessed as immobility time at 5 mg/kg, ip administered 60 mins prior to test and measured last 4 mins of 6 mins test by forced swimming test (reference value: 159.78 to 183.56 secs); type: functional
Mus musculus [10] = assay: Antidepressant like activity in Swiss albino mouse assessed as decrease in immobility time at 20 mg/kg, ip administered 60 mins prior to test and measured last 4 mins of 6 mins test by forced swimming test relative to control; type: functional; design: scale not given: the % may be the effect or the level left
Mus musculus [11] = assay: Anxiolytic-like activity in Swiss albino mouse assessed as number of punished crossings at 40 mg/kg, ip administered 60 mins prior to test and measured post 3 secs of electric shock by four-plate test (reference value: 3.8 to 4 /min); type: functional
Mus musculus [12] = assay: Anxiolytic-like activity in Swiss albino mouse assessed as number of punished crossings at 20 mg/kg, ip administered 60 mins prior to test and measured post 3 secs of electric shock by four-plate test (reference value: 3.8 to 4 /min); type: functional
Mus musculus [13] = assay: Effect on spontaneous locomotor activity in Swiss albino mouse at 20 mg/kg, ip administered 60 mins prior to test and measured for 3 to 6 mins; type: ADME, organism-based; settings: in vivo
How it was run: (§1)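 Male Swiss Albino mice given compound or vehicle (1% Tween 80, 10 ml/kg) i.p. 60 min before test. Each mouse placed alone in a cage for 30 min habituation. Ambulation (photobeam channel crossings) then recorded over a 3–6 min session. Means ± SEM.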

Mus musculus [14] = assay: Effect on spontaneous locomotor activity in Swiss albino mouse at 10 mg/kg, ip administered 60 mins prior to test and measured for 3 to 6 mins; type: ADME, organism-based; settings: in vivo; how it was run: as §1
Mus musculus [15] = assay: Anxiolytic-like activity in Swiss albino mouse assessed as number of punished crossings at 5 mg/kg, ip administered 60 mins prior to test and measured post 3 secs of electric shock by four-plate test (reference value: 3.8 to 4 /min); type: functional

Chain of D(2) dopamine receptor (P14416 whole entry): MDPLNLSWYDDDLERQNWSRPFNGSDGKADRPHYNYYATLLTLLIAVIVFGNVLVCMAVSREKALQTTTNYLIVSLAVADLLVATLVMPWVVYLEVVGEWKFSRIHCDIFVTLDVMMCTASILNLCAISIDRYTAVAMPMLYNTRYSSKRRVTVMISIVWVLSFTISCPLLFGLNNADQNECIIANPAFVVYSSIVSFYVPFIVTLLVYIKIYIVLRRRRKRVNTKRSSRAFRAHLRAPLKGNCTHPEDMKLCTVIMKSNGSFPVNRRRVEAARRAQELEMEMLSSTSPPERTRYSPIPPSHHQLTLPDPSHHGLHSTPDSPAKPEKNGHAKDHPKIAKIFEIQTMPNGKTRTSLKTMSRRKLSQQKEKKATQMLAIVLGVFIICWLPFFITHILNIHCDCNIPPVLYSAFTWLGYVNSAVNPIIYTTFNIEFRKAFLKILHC
Chain of 5-hydroxytryptamine receptor 7 (P34969 whole entry): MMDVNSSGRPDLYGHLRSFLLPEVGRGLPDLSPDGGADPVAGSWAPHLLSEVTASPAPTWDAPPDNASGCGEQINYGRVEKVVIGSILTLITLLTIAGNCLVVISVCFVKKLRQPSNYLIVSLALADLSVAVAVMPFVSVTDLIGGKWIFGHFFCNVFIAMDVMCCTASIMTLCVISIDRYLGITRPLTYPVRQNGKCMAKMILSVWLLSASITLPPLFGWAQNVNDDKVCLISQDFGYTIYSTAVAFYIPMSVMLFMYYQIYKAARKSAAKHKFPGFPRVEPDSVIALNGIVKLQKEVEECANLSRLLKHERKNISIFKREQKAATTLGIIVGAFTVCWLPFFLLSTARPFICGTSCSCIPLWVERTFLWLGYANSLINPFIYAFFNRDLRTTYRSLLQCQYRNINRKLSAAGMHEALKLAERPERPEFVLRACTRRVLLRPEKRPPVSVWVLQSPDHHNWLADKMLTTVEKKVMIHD
Chain of Beta-1 adrenergic receptor (P18090 whole entry): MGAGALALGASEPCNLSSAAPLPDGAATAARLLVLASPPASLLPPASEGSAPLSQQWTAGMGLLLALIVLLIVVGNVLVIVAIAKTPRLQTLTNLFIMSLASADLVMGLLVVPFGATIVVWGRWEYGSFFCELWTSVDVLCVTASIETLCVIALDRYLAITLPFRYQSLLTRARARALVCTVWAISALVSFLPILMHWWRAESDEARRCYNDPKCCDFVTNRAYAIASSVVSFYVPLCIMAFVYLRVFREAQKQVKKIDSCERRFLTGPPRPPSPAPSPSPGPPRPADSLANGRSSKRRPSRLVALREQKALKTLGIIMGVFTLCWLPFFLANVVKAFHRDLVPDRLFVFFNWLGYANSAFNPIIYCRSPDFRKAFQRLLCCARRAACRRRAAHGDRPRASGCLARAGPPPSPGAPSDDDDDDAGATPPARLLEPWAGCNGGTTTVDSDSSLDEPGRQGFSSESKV

Ki [1] [nM] | Ki [2] [nM] | Ki [3] [nM] | Ki [4] [nM] | Ki (D(2) dopamine receptor) [nM] | Ki [6] [nM] | Structure (SMILES) | other results
268 | 20 | > 10000 | 109 | 366 |  | COc1ccccc1N1CCN(CC(O)CN2C(=O)NC(C)(c3ccc(Cl)cc3)C2=O)CC1.Cl (racemic) | 
278 | 12 |  | 585 | 1690 | > 10000 | CC1(c2ccccc2)NC(=O)N(CC(O)CN2CCN(c3ccccc3C#N)CC2)C1=O.Cl (racemic) | Time (Mus musculus [5]): 134.57 s; Ratio Ki (Homo sapiens): 140 to 190; Time (Mus musculus [7]): 34.44 s; Activity (Mus musculus [8]): 3.3 min⁻¹; Time (Mus musculus [9]): 141.22 s; Activity (Mus musculus [10]): 80%; Activity (Mus musculus [11]): 5.2 min⁻¹; Activity (Mus musculus [12]): 4.9 min⁻¹; Activity (Mus musculus [13]): Non-Toxic
 | 1200 |  | 341 | 534 |  | N#Cc1ccccc1N1CCN(CC(O)CN2C(=O)NC(c3ccccc3)(c3ccccc3)C2=O)CC1 (racemic) | 
530 | 8 | > 10000 | 99 | 601 |  | CC1(c2ccc(Cl)cc2)NC(=O)N(CC(O)CN2CCN(C(c3ccccc3)c3ccccc3)CC2)C1=O.Cl (racemic) | 
308 | 10 |  | 421 | 1030 | > 10000 | COc1ccccc1N1CCN(CC(O)CN2C(=O)NC(C)(c3ccccc3)C2=O)CC1.Cl (racemic) | Time (Mus musculus [5]): 121.38 s; Time (Mus musculus [7]): 66.11 s; Activity (Mus musculus [8]): 4.7 min⁻¹; Time (Mus musculus [9]): 182.89 s; Activity (Mus musculus [14]): Non-Toxic; Activity (Mus musculus [12]): 4.3 min⁻¹; Activity (Mus musculus [13]): Non-Toxic; Activity (Mus musculus [15]): 3 min⁻¹
 | 566 |  | 197 | 497 |  | COc1ccccc1N1CCN(CC(O)CN2C(=O)NC(c3ccccc3)(c3ccccc3)C2=O)CC1 (racemic) | 
 |  |  | 219 |  |  | COc1ccc(C2(C)NC(=O)N(CC(O)CN3CCN(c4ccccc4C#N)CC3)C2=O)cc1 (racemic) | 
 | 50 |  | 184 | 876 |  | COc1ccccc1N1CCN(CC(O)CN2C(=O)NC(C)(c3ccc(C)cc3)C2=O)CC1 (racemic) | 
500 | 6 | > 5000 | 190 | 303 | > 10000 | CCOc1ccccc1N1CCN(CC(O)CN2C(=O)NC(C)(c3ccccc3)C2=O)CC1.Cl (racemic) | 
